Data from ChEMBL document CHEMBL1154824, “Synthesis and biological activity of derivatives of the marine quinone avarone” (Eur J Med Chem, 2010).
Converted amounts (≈) assume the structure as drawn. The source made the active and inactive calls. The rule behind the calls is not given here.

Assays:
HeLa = experiment: Cytotoxicity against human HeLa cells assessed as decrease in total cellular protein by kenacid blue R binding method; type: functional, cell-based
[1] = Cytotoxicity against human Fem-X cells assessed as decrease in total cellular protein by kenacid blue R binding method; type: functional, cell-based
K562 [2] = experiment: Cytotoxicity against human K562 cells by MTT assay; type: functional, cell-based
Escherichia coli = experiment: Antibacterial activity against Escherichia coli ATCC 35218 by serial dilution method; type: functional
Staphylococcus aureus = experiment: Antibacterial activity against Staphylococcus aureus ATCC 25923 by serial dilution method; type: functional
Artemia salina = experiment: Toxicity against freshly hatched nauplii of brine shrimp after 24 hrs; type: organism-based; details: in vivo
[3] = Cytotoxicity against human T4 lymphocytes
NCI-H23 = experiment: Cytotoxicity against human NCI-H23 cells after 48 hrs by sulforhodamine B assay; type: functional; details: NCI-H23, 48 h
Outline: (§1)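 Tested at NIH-NCI against the 60 human tumor cell line panel. Each line was exposed to at least five concentrations for 48 h. Growth and survival were read by the sulforhodamine test.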

CCRF-CEM = experiment: Cytotoxicity against human CCRF-CEM cells after 48 hrs by sulforhodamine B assay; type: functional; outline: as §1
HOP-92 = experiment: Cytotoxicity against human HOP92 cells after 48 hrs by sulforhodamine B assay; type: functional; details: HOP-92, 48 h; outline: as §1
[4] = tested on: Human immunodeficiency virus; experiment: Antiviral activity against HIV infected in human T4 lymphocytes assessed as protection from HIV-induced cytopathogenicity at 2 uM; type: functional
[5] = Cytotoxicity against human colon cancer cells after 48 hrs by sulforhodamine B assay; type: functional; details: Cancer cell lines; outline: as §1
T47D = experiment: Cytotoxicity against human T47D cells after 48 hrs by sulforhodamine B assay; type: functional; outline: as §1
RXF 393 = experiment: Cytotoxicity against human RXF393 cells after 48 hrs by sulforhodamine B assay; type: functional; details: RXF 393, 48 h; outline: as §1
MOLT-4 = experiment: Cytotoxicity against human MOLT4 cells after 48 hrs by sulforhodamine B assay; type: functional; details: MOLT-4, 48 h; outline: as §1
MDA-MB-435 = experiment: Cytotoxicity against human MDA-MB-435 cells after 48 hrs by sulforhodamine B assay; type: functional; details: MDA-MB-435, 48 h; outline: as §1
LOX IMVI = experiment: Cytotoxicity against human LOXIMVI cells after 48 hrs by sulforhodamine B assay; type: functional; outline: as §1
PBMC [6] = experiment: Cytotoxicity against human phytohemagglutininin-stimulated PBMC cells assessed as growth inhibition by MTT assay; type: cell-based
MCF7 = experiment: Cytotoxicity against human MCF7 cells after 48 hrs by sulforhodamine B assay; type: functional; details: MCF7, 48 h; outline: as §1
K562 [7] = experiment: Cytotoxicity against human K562 cells after 48 hrs by sulforhodamine B assay; type: functional; details: K562, 48 h; outline: as §1
IGROV-1 = experiment: Cytotoxicity against human IGROV1 cells after 48 hrs by sulforhodamine B assay; type: functional; details: IGROV-1, 48 h; outline: as §1
RPMI-8226 = experiment: Cytotoxicity against human RPMI8226 cells after 48 hrs by sulforhodamine B assay; type: functional; details: RPMI-8226, 48 h; outline: as §1
[8] = Cytotoxicity against human CNS cancer cells after 48 hrs by sulforhodamine B assay; type: functional; details: Cancer cell lines; outline: as §1
PBMC [9] = experiment: Cytotoxicity against human PBMC cells by MTT assay; type: cell-based
SK-MEL-2 = experiment: Cytotoxicity against human SK-MEL-2 cells after 48 hrs by sulforhodamine B assay; type: functional; details: SK-MEL-2, 48 h; outline: as §1
[10] = Cytotoxicity against human prostate cancer cells after 48 hrs by sulforhodamine B assay; type: functional; details: Cancer cell lines; outline: as §1

Row | SMILES | IC50 (HeLa) [µM] | IC50 [1] [µM] | IC50 (K562 [2]) [µM] | MIC (Escherichia coli) | MIC (Staphylococcus aureus) | LC50 (Artemia salina) | IC50 (PBMC [6]) [µM] | IC50 (PBMC [9]) [µM] | other results
1 | CC1=CCC[C@H]2[C@](C)(CC3=CC(=O)C=C(Sc4ccccc4)C3=O)[C@@H](C)CC[C@]12C | 54.8 | 41.5 | 17.4 | inactive | 12.5 µg/mL (≈ 29.7 µM) | 32.33 ppm |  |  | 
2 | CCCCCCCCSC1=CC(=O)C(C[C@]2(C)[C@@H](C)CC[C@]3(C)C(C)=CCC[C@@H]23)=CC1=O | > 100 | > 100 | > 100 | 25 µg/mL (≈ 54.7 µM) | inactive | Not Active |  |  | 
3 | CC1=CCC[C@H]2[C@](C)(CC3=CC(=O)C(Sc4ccccc4)=CC3=O)[C@@H](C)CC[C@]12C | 45 | 42.5 | 15.2 | inactive | 12.5 µg/mL (≈ 29.7 µM) | 30.21 ppm | 11.2 | 9.9 | Activity [3]: Toxic; GI50 (NCI-H23): 14.8 µM; GI50 (CCRF-CEM): 3.89 µM; GI50 (HOP-92): 17 µM; Activity [4]: 12.5%; GI50 [5]: > 10 µM; GI50 (T47D): 20.4 µM; GI50 (RXF 393): 16.2 µM; GI50 (MOLT-4): 2570 nM; GI50 (MDA-MB-435): 17 µM; GI50 (LOX IMVI): 13.5 µM; GI50 (MCF7): 22.4 µM; GI50 (K562 [7]): 19.5 µM; GI50 (IGROV-1): 16.2 µM; GI50 (RPMI-8226): 20.4 µM; GI50 [8]: > 10 µM; GI50 (SK-MEL-2): 20 µM; GI50 [10]: > 10 µM
4 | CCCSC1=CC(=O)C(C[C@]2(C)[C@@H](C)CC[C@]3(C)C(C)=CCC[C@@H]23)=CC1=O | 97 | 89.5 | 45.5 | inactive | 50 µg/mL (≈ 129 µM) | 0.2 ppm |  |  | 
5 | CC1=CCC[C@H]2[C@](C)(CC3=CC(=O)C(SC(C)(C)C)=CC3=O)[C@@H](C)CC[C@]12C | 37 | 38 | 25.7 | inactive | 50 µg/mL (≈ 125 µM) | 0.89 ppm | 20.8 | 21.7 | 
6 | CCCCSC1=CC(=O)C(C[C@]2(C)[C@@H](C)CC[C@]3(C)C(C)=CCC[C@@H]23)=CC1=O | 25.1 | 24.4 | 12.5 | inactive | 25 µg/mL (≈ 62.4 µM) | 0.92 ppm |  |  | 
7 | C[C@H]1c2cccc(O)c2C(=O)C2=C(O)[C@]3(O)C(=O)C(C(N)=O)=C(O)[C@@H](N(C)C)[C@@H]3[C@@H](O)[C@@H]21.O [DOXYCYCLINE] |  |  |  | 2 µg/mL | 4 µg/mL |  |  |  | 
8 | CC1=CCC[C@H]2[C@](C)(CC3=CC(=O)C=CC3=O)[C@@H](C)CC[C@]12C [AVARONE] | 26.8 | 23.9 | 4.9 | 25 µg/mL (≈ 80 µM) | 6.25 µg/mL (≈ 20 µM) | 0.14 ppm | 4.5 | 4.8 | 
9 | CC1=CCC[C@H]2[C@](C)(CC3=CC(=O)C(SC(C)C)=CC3=O)[C@@H](C)CC[C@]12C | 67 | 86 | 47.5 | inactive | inactive | 0.44 ppm |  |  | 
10 | CC1=CCC[C@H]2[C@](C)(CC3=CC(=O)C4=C(SCCS4)C3=O)[C@@H](C)CC[C@]12C | > 100 | 75 | 91 | 100 µg/mL (≈ 248 µM) | inactive | 2045 ppm |  |  | GI50 (NCI-H23): 13.2 µM; GI50 (CCRF-CEM): 11 µM; GI50 (HOP-92): 31.6 µM; GI50 [5]: > 10 µM; GI50 (T47D): > 100 µM; GI50 (RXF 393): 18.6 µM; GI50 (MOLT-4): 21400 nM; GI50 (MDA-MB-435): 8.13 µM; GI50 (LOX IMVI): 11.2 µM; GI50 (MCF7): 20.4 µM; GI50 (K562 [7]): 20 µM; GI50 (IGROV-1): 32.4 µM; GI50 (RPMI-8226): 14.1 µM; GI50 [8]: > 10 µM; GI50 (SK-MEL-2): 1.7 µM; GI50 [10]: > 10 µM
11 | CC1=CCC[C@H]2[C@](C)(Cc3cc(O)ccc3O)[C@@H](C)CC[C@]12C [AVAROL] | 19.7 | 21.7 | 7.3 | inactive | 12.5 µg/mL (≈ 39.7 µM) | 0.18 ppm | 3.2 | 3 | 
12 | CC1=CCC[C@H]2[C@](C)(CC3=CC(=O)C(SCC(C)C)=CC3=O)[C@@H](C)CC[C@]12C | 98 | 89.5 | 39 | 25 µg/mL (≈ 62.4 µM) | 50 µg/mL (≈ 125 µM) | 0.17 ppm |  |  | Activity [3]: Toxic; GI50 (NCI-H23): 5.5 µM; GI50 (CCRF-CEM): 1.35 µM; GI50 (HOP-92): 4.79 µM; Activity [4]: 28.5%; GI50 [5]: > 10 µM; GI50 (T47D): 2.63 µM; GI50 (RXF 393): 6.76 µM; GI50 (MOLT-4): 2290 nM; GI50 (MDA-MB-435): 15.5 µM; GI50 (LOX IMVI): 4.07 µM; GI50 (MCF7): 7.24 µM; GI50 (K562 [7]): 4.47 µM; GI50 (IGROV-1): 10 µM; GI50 (RPMI-8226): 3.8 µM; GI50 [8]: > 10 µM; GI50 (SK-MEL-2): 20.9 µM; GI50 [10]: > 10 µM
13 | CNC1=CC(=O)C(C[C@]2(C)[C@@H](C)CC[C@]3(C)C(C)=CCC[C@@H]23)=CC1=O | 12.6 | 2.4 | 9.3 | inactive | inactive | 0.34 ppm | > 100 | > 100 | 
14 | CC1CCC[C@H]2[C@](C)(CC3=CC(=O)C(Cl)=CC3=O)[C@@H](C)CC[C@]12C (stereo not given in full) | 34.1 | 32.2 | 11.2 | 25 µg/mL (≈ 71.7 µM) | 50 µg/mL (≈ 143 µM) | 0.65 ppm |  |  | 
15 | COC1=CC(=O)C=C(C[C@]2(C)[C@@H](C)CC[C@]3(C)C(C)=CCC[C@@H]23)C1=O | 13.3 | 9.8 | 2.1 | 50 µg/mL (≈ 146 µM) | 25 µg/mL (≈ 73 µM) | 0.02 ppm | 5.5 | 5.9 | 
